Shown are actives, neighbours in structure and some others; about 4% of the full set was active somewhere.
KCNK9 block – human KCNK9 channel inhibition. HEK293 KCNK9, FluxOR thallium flux fluorescence; hits give low values. B-score at 10 µM. 310,000 compounds, 1.2% hits. AID 488922;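 active = ratio B-score over 3 SD below the library mean, with starting fluorescence within 5 SD of its mean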;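 note: negative B-score means less thallium flux so channel inhibition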
PHOSPHO1 inh – inhibitors of human PHOSPHO1 phosphatase | recombinant PHOSPHO1, absorbance phosphatase assay | inhibition, % at 13.3 µM | 290,000 compounds, 1.1% hits; in the data active = inhibition above about 60%
Target sequence (Q8TCT1 whole entry, looked up): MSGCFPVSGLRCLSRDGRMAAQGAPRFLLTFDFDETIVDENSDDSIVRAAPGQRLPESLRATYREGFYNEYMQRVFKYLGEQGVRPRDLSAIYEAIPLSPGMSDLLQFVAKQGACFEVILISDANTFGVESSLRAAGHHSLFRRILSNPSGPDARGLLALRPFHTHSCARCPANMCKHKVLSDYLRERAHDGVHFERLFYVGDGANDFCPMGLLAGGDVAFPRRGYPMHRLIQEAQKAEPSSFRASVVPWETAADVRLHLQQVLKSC
KCNQ1 pot – potentiates or activates the human KCNQ1 potassium channel. 310,000 compounds, 0.35% hits. B-score at 10 µM. AID 2648. P51787. CHO-K1 KCNQ1, thallium flux FluxOR fluorescence; hits give high values;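 active = fluorescence ratio B-score, a plate-corrected score, at least three library SD, with initial intensity B-score within 5 SD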
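Assay system: stable KCNQ1 CHO-K1 line; medium: assay buffer, equal DMSO in all wells; timing: 90 min dye loading and 20 min compound exposure, both at room temperature; technique: kinetic FluxOR thallium fluorescence, 10-s 1-Hz baseline, 110-s post-stimulus read; read-out basis: B score of baseline-normalized fluorescence ratio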
KCNQ1 inh – blocks the human KCNQ1 potassium channel; 310,000 compounds, 1.3% hits; B-score at 10 µM; P51787; CHO-K1 KCNQ1, FluxOR thallium flux fluorescence; hits give high values;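 active = compounds whose thallium flux B-score, printed positive for inhibition, exceeds three library SD while starting fluorescence stays within three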;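 note: channel opened by potassium depolarization with thallium stimulus after 20 min compound exposure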
KCNK3 inh – human KCNK3 channel inhibition, primary screen. AID 602410. CHO-KCNK3 thallium flux, FluxOR fluorescence; hits give low values. O14649. B-score at 10 µM. 340,000 compounds, 0.84% hits;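 active = B-score under library mean minus 4 SD, starting fluorescence ratio at most library mean plus 5 SD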;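 note: more negative B-score means stronger inhibition of thallium flux through KCNK3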
Target sequence (O14649 whole entry, looked up): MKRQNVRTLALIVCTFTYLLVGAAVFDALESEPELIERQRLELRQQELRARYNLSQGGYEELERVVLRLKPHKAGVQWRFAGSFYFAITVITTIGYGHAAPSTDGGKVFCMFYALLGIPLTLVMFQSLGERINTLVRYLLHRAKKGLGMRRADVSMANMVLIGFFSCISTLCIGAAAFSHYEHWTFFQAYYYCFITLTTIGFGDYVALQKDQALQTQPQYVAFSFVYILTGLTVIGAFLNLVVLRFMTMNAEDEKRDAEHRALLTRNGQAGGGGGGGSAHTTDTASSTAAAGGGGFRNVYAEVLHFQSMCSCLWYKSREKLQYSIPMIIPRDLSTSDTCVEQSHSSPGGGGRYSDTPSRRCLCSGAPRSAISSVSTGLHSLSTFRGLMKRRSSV
hERG rescue – compounds protecting human hERG from proarrhythmic drug block | Q12809 | CHO-hERG, FluxOR thallium flux, dofetilide IC70 present | activation (rescue from dofetilide block), less the hit threshold, % at 10 µM | 310,000 compounds, 0.51% hits;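 active = activation above the mean of controls blocked by dofetilide plus 5 SD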;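 note: thallium influx through hERG after potassium depolarization seen as dye fluorescence rise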
Starred values were filed as active, the others as inactive.

How did N/C(CSc1nc(-c2ccccc2)c(-c2ccccc2)o1)=N\O do in these assays?
KCNK9 block: -7.16*; PHOSPHO1 inh: 26.9; KCNQ1 pot: inactive; KCNQ1 inh: 8*; KCNK3 inh: inactive; hERG rescue: -11.9

How did CCCN(CC(=O)Nc1ccccc1Br)CC(=O)Nc1ccc(F)c(F)c1F do in these assays?
KCNK9 block: -7.01*; PHOSPHO1 inh: -9.0; KCNQ1 pot: inactive; KCNQ1 inh: inactive; KCNK3 inh: inactive; hERG rescue: -7.8

How did CCCCn1c(N)c(C(=S)NC(=O)CC(C)(C)C)c(=O)n(C)c1=O do in these assays?
KCNK9 block: inactive; PHOSPHO1 inh: -3.9; KCNQ1 pot: 18*; KCNQ1 inh: inactive; KCNK3 inh: inactive; hERG rescue: 24.7*

Results for Cc1ccnc(NC(=O)COc2ccc3oc4c(c3c2)CCCC4)c1 ?
KCNK9 block: inactive; PHOSPHO1 inh: -1.9; KCNQ1 pot: inactive; KCNQ1 inh: inactive; KCNK3 inh: inactive; hERG rescue: -4.9

How did Cc1cccc(NC(=O)CSCC(=O)Nc2ccc(S(=O)(=O)N3CCCC3)cc2)c1 do in these assays?
KCNK9 block: inactive; KCNQ1 pot: inactive; KCNQ1 inh: inactive; KCNK3 inh: inactive; hERG rescue: -6.1

How did COc1ccc(CN(C)C(=O)C2CCN(C(=O)Nc3ccccc3)CC2)cc1OC do in these assays?
KCNK3 inh: inactive

What do the screens show for `Cc1ccc(O)c(NC(=S)NC(=O)Cc2ccc(Cl)cc2)c1`?
KCNK9 block: inactive; PHOSPHO1 inh: 8.5; KCNQ1 pot: 50*; KCNQ1 inh: inactive; KCNK3 inh: inactive; hERG rescue: -6.7

How did CN(C)C(=O)c1c2c(nc3ccccc13)CCCC2 do in these assays?
KCNK9 block: inactive; PHOSPHO1 inh: 32.8; KCNQ1 pot: inactive; KCNQ1 inh: inactive; KCNK3 inh: inactive; hERG rescue: 8.1*

What do the screens show for `CCCCCCn1nc(C(=O)OCC(=O)c2c(N)n(C)c(=O)n(C)c2=O)c2ccccc2c1=O`?
KCNK9 block: inactive; PHOSPHO1 inh: 60.9*; KCNQ1 pot: inactive; KCNQ1 inh: inactive; KCNK3 inh: inactive; hERG rescue: -35.7

How did COC(=O)[C@H](NCc1ccc(OC)c(B(O)O)c1)C(C)C do in these assays?
KCNK3 inh: inactive

How did O=[N+]([O-])c1cccc(C(=S)N2CCN(c3ccccc3F)CC2)c1 do in these assays?
KCNK9 block: inactive; PHOSPHO1 inh: 43.1; KCNQ1 pot: inactive; KCNQ1 inh: inactive; KCNK3 inh: inactive; hERG rescue: -7.7

How did COCc1cc(C)nc(N2CCN(c3ccccc3)CC2)c1C#N do in these assays?
KCNK9 block: inactive; PHOSPHO1 inh: 1.0; KCNQ1 pot: inactive; KCNQ1 inh: inactive; KCNK3 inh: inactive; hERG rescue: -11.2

Results for CS(=O)(=O)N(CC(=O)N/N=C/c1cccc2c1OCCO2)c1ccccc1Br ?
KCNK9 block: inactive; PHOSPHO1 inh: 60.1*; KCNQ1 pot: inactive; KCNQ1 inh: inactive; KCNK3 inh: inactive; hERG rescue: -13.7

How did CCC(C)(C)NC(=O)c1ccccc1Oc1ccccc1 do in these assays?
KCNK9 block: inactive; PHOSPHO1 inh: -5.3; KCNQ1 pot: inactive; KCNQ1 inh: inactive; KCNK3 inh: inactive; hERG rescue: -7.2

What do the screens show for `Cc1ccc(CNC(=S)N2CCOCC2)cc1`?
KCNK9 block: inactive; PHOSPHO1 inh: 18.0; KCNQ1 pot: inactive; KCNQ1 inh: inactive; KCNK3 inh: inactive; hERG rescue: -12.3

What do the screens show for `Cc1ccc2nc(SCC(=O)c3cc(C)n(C)c3C)[nH]c2c1`?
KCNK9 block: inactive; PHOSPHO1 inh: 71.0*; KCNQ1 pot: inactive; KCNQ1 inh: inactive; KCNK3 inh: inactive; hERG rescue: -8.0

How did O=c1c2ccccc2nc(SCc2ccc([N+](=O)[O-])cc2)n1-c1ccccc1 do in these assays?
KCNK9 block: -7.71*; PHOSPHO1 inh: 17.7; KCNQ1 pot: inactive; KCNQ1 inh: inactive; KCNK3 inh: inactive; hERG rescue: -13.1

What do the screens show for `CCCC(=O)OCC(=O)Nc1cc([N+](=O)[O-])ccc1OC`?
KCNK9 block: inactive; PHOSPHO1 inh: 12.7; KCNQ1 pot: inactive; KCNQ1 inh: inactive; KCNK3 inh: inactive; hERG rescue: 0.3

How did O=C1NC(c2cccc3ccccc23)Nc2ccccc21 (centres undefined) do in these assays?
KCNK3 inh: inactive

How did Cc1ccc(/C=c2\sc3nc(-c4ccco4)nn3c2=O)o1 do in these assays?
KCNK9 block: inactive; PHOSPHO1 inh: 18.6; KCNQ1 pot: inactive; KCNQ1 inh: inactive; KCNK3 inh: inactive; hERG rescue: -3.2

Results for CCCCCCc1cc2cc(-c3nnc(-c4ccccc4OC)o3)c(=O)oc2cc1O ?
KCNK9 block: inactive; PHOSPHO1 inh: 5.5; KCNQ1 pot: inactive; KCNQ1 inh: 8*; KCNK3 inh: inactive; hERG rescue: -8.3

How did CC1(C)Oc2ccc3ccc(=O)oc3c2/C(=C/Nc2cccc(O)c2)C1=O do in these assays?
KCNK9 block: -6.73*; PHOSPHO1 inh: -7.7; KCNQ1 pot: inactive; KCNQ1 inh: 6*; KCNK3 inh: inactive; hERG rescue: -13.7

What do the screens show for `Cc1cc(=O)oc2cc(NC(=O)COc3ccccc3[N+](=O)[O-])ccc12`?
KCNK3 inh: inactive

Results for CCCCNC(=O)c1onc(CSc2ccc(F)cc2)c1C(=O)O ?
KCNK9 block: inactive; PHOSPHO1 inh: 2.9; KCNQ1 pot: inactive; KCNQ1 inh: inactive; KCNK3 inh: inactive; hERG rescue: -1.2

How did CC(C)c1ccc(NC(=O)CCCN2C(=O)NC(C)(C)C2=O)cc1 do in these assays?
KCNK3 inh: inactive

Results for COc1ccc(-c2csc3ncnc(N4CCN(S(=O)(=O)c5cccc(Br)c5)CC4)c23)cc1 ?
KCNK9 block: inactive; KCNQ1 pot: inactive; KCNQ1 inh: inactive; KCNK3 inh: inactive; hERG rescue: -16.8

How did Cc1ccc(Oc2ccc(NC(=O)Cn3ccsc3=N)cc2)cc1 do in these assays?
KCNK9 block: inactive; PHOSPHO1 inh: 20.4; KCNQ1 pot: 22*; KCNQ1 inh: inactive; KCNK3 inh: inactive; hERG rescue: -15.9

Source: PubChem
